Source: PubChem (several laboratories)
MEKK3 PB1 HTS – modulators (inhibitors or enhancers) of MEK5 binding to human MEKK3 PB1 domain | Q99759 | bead-based flow cytometry, Alexa488-MEK5 binding to MEKK3; actives lie on both sides; 0 = blocked by unlabeled MEK5, 100 = vehicle | binding response (% of control), % at 10 µM | 290,000 tested, 1.4% active;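 active = binding response more than 3 SD above or below the average of its plate-row segment, actives on both sides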;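 also: Alexa488 bead fluorescence after subtracting the streptavidin-only scavenger bead signal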
Target sequence (Q99759 whole entry, looked up, the tested form may be a part): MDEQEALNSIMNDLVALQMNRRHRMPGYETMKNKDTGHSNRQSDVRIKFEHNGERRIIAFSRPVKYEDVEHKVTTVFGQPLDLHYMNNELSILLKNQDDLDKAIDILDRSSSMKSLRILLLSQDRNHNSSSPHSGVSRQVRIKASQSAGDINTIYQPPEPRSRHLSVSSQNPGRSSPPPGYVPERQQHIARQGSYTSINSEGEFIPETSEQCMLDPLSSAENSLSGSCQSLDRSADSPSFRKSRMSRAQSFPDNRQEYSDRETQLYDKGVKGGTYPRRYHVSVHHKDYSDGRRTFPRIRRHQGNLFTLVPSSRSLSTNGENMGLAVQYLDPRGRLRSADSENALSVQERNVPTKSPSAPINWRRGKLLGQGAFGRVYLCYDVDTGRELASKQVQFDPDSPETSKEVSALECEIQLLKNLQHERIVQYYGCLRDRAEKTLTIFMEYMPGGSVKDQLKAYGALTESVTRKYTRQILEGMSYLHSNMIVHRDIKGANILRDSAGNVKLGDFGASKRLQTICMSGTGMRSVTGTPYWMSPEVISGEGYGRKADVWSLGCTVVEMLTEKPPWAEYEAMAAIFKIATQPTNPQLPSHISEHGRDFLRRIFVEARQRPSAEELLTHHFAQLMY
MEKK2 mut-MEK5 – signal of MEK5 binding to mutant human MEKK2 PB1 domain; bead flow cytometry, Alexa488-MEK5 binding to MEKK2 mutant; percent response, % at 10 µM; 290,000 tested, 0.35% active; AID 1530; in the data active = percent response above about 24%, passing the limit was not always enough
Lipid droplet – hepatic lipid droplet formation modulation | AML12 mouse hepatocytes, oleate lipid droplets, BODIPY imaging | inhibition, % at 6.5 µM | 240,000 tested, 0.4% active | AID 1656;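 active = lipid droplet intensity inhibited by at least 50%, with more than 500 cells counted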
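Assay system: AML12 mouse liver cells | Compound dosing: One dose, 6.5 µM compound | Read-out basis: Droplet intensity reduction, % inhibition | Measured by: Fluorescence imaging, 20x objective, two fields per well | Schedule: Overnight treatment with compound plus oleate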
MEKK2 WT-MEK5 – raises or lowers MEK5 binding to wildtype human MEKK2 PB1 domain. binding response (% of control), % at 10 µM. bead flow cytometry, Alexa488-MEK5 binding to MEKK2 WT; actives lie on both sides. 290,000 tested, 1.1% active. Q9Y2U5; in the data active = binding response below about 67% or above about 130%
MEKK2wt confirm – raises or lowers MEK5 binding to wildtype human MEKK2, retest. shares compounds with MEKK3 PB1 HTS. bead flow cytometry, Alexa488-MEK5 binding to MEKK2 WT; actives lie on both sides. binding response (% of control), % at 10 µM. 5,900 tested, 2.4% active; in the data active = binding response below about 16% or above about 210%; inactive = in between
MEKK2mut confirm – signal of MEK5 binding to mutant human MEKK2, retest; AID 1893; bead flow cytometry, Alexa488-MEK5 binding to MEKK2 mutant; shares compounds with MEKK3 PB1 HTS; 5,900 tested, 2% active; percent response, % at 10 µM; in the data active = percent response mostly above about 71%, no sharp cut-off; inactive = mostly below about 38%;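 also: higher means compound restores mutant binding toward wildtype level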
MEKK3 confirm – confirmation of inhibitors of MEK5 binding to human MEKK3. shares compounds with MEKK3 PB1 HTS. bead flow cytometry, Alexa488-MEK5 binding to MEKK3; active compounds read low. binding response (% of control), % at 10 µM. 5,900 tested, 1.8% active;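 active = binding response below 72% of control, or above a set upper limit, though filed actives all read lower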;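 also: lower values mean stronger disruption of MEK5 binding to MEKK3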
A number is an active result; [ ] = remark or other dose. A selection: hits, their analogues and other compounds. The true share with any hit is near 2.6%.

For OCc1ccccc1OCCCN1CCC(Cc2ccccc2)CC1 the results were MEKK3 PB1 HTS inactive, MEKK2 mut-MEK5 24, Lipid droplet inactive, MEKK2 WT-MEK5 194, MEKK2wt confirm inactive, MEKK2mut confirm inactive and MEKK3 confirm inactive.
Screening CCN1CCN(Cc2ccc(NC(=O)c3ccc(C)c(NC(=O)c4ccno4)c3)cc2C(F)(F)F)CC1 returned MEKK3 PB1 HTS inactive, MEKK2 mut-MEK5 inactive, Lipid droplet inactive and MEKK2 WT-MEK5 inactive.
`CCN(CC(=O)NC)S(=O)(=O)c1ccc(Br)cc1` gave MEKK3 PB1 HTS inactive, MEKK2 mut-MEK5 24, Lipid droplet inactive, MEKK2 WT-MEK5 inactive, MEKK2wt confirm inactive, MEKK2mut confirm inactive and MEKK3 confirm inactive.
Screening COc1ccc(N2CC(C(=O)NCc3nnnn3-c3ccc(C)c(C)c3)CC2=O)cc1 (configuration not stated) returned MEKK3 PB1 HTS inactive, MEKK2 mut-MEK5 inactive, Lipid droplet inactive and MEKK2 WT-MEK5 inactive.
COc1ccc(C2/C=C\CN(C(=O)C3CCCC3)[C@H](Cc3ccccc3)C(=O)N2Cc2ccc(F)cc2)cc1 (some centres not stated) was read as MEKK3 PB1 HTS 133.0, MEKK2 mut-MEK5 inactive, Lipid droplet inactive, MEKK2 WT-MEK5 151.0, MEKK2wt confirm inactive, MEKK2mut confirm inactive and MEKK3 confirm inactive.
Screening Cc1cccc(NC(=O)c2ccc([N+](=O)[O-])cc2Cl)n1 returned MEKK3 PB1 HTS 137.0, MEKK2 mut-MEK5 inactive, Lipid droplet inactive, MEKK2 WT-MEK5 inactive, MEKK2wt confirm inactive, MEKK2mut confirm inactive and MEKK3 confirm inactive.
CCC1CCC(c2nnc(-c3ccc([N+](=O)[O-])cc3)o2)CC1 (configuration not stated) was read as MEKK3 PB1 HTS inactive, MEKK2 mut-MEK5 inactive, Lipid droplet inactive and MEKK2 WT-MEK5 inactive.
`CS(=O)(=O)Nc1cccc(C(=O)OCCCOc2ccc(F)cc2)c1` gave MEKK3 PB1 HTS 64.0[inhibitor], MEKK2 mut-MEK5 inactive, Lipid droplet inactive, MEKK2 WT-MEK5 31.0[inhibitor], MEKK2wt confirm inactive, MEKK2mut confirm inactive and MEKK3 confirm inactive.
Screening COc1ccc2[nH]c(C)c(CCNC(=S)Nc3cccc(C)c3)c2c1 returned MEKK3 PB1 HTS 1.0[inhibitor], MEKK2 mut-MEK5 inactive, Lipid droplet inactive, MEKK2 WT-MEK5 1.0[inhibitor], MEKK2wt confirm inactive, MEKK2mut confirm inactive and MEKK3 confirm inactive.
Screening Cc1ccc(C(C)NC(=S)NC2CCCCC2)c(C)c1 (configuration not stated) returned MEKK3 PB1 HTS inactive, MEKK2 mut-MEK5 inactive, Lipid droplet inactive and MEKK2 WT-MEK5 inactive.
Screening NC(=O)C1CCN(c2ncc(C(F)(F)F)cc2Cl)CC1 returned MEKK3 PB1 HTS 130, MEKK2 mut-MEK5 inactive, Lipid droplet inactive, MEKK2 WT-MEK5 inactive, MEKK2wt confirm inactive, MEKK2mut confirm inactive and MEKK3 confirm inactive.
Screening CN(C)CCCN(C(=O)CCOc1ccccc1)c1nc2c(F)cccc2s1 returned MEKK3 PB1 HTS inactive, MEKK2 mut-MEK5 inactive, Lipid droplet inactive, MEKK2 WT-MEK5 146, MEKK2wt confirm inactive, MEKK2mut confirm inactive and MEKK3 confirm inactive.
Cc1ccc2oc(=O)n(Cc3ccccc3)c2c1 was read as MEKK3 PB1 HTS inactive, MEKK2 mut-MEK5 inactive, Lipid droplet inactive and MEKK2 WT-MEK5 inactive.
For CCC(C)(C)n1nnnc1CN(Cc1cc2cc(OC)ccc2[nH]c1=O)C1CCCC1 the results were MEKK3 PB1 HTS 82.0[inhibitor], MEKK2 mut-MEK5 inactive, MEKK2 WT-MEK5 inactive, MEKK2wt confirm inactive, MEKK2mut confirm inactive and MEKK3 confirm inactive.
For CCOC(=O)Cc1csc(NC(=O)CC(C)(C)CC(=O)O)n1 the results were MEKK3 PB1 HTS 128.0, MEKK2 mut-MEK5 inactive, Lipid droplet inactive, MEKK2 WT-MEK5 inactive, MEKK2wt confirm inactive, MEKK2mut confirm inactive and MEKK3 confirm inactive.
Brc1ccc2[nH]c3c(N4CCc5ccccc5C4)ncnc3c2c1 was read as MEKK3 PB1 HTS inactive, MEKK2 mut-MEK5 inactive, Lipid droplet inactive, MEKK2 WT-MEK5 150, MEKK2wt confirm inactive, MEKK2mut confirm inactive and MEKK3 confirm inactive.
For COc1ccc(OC)c(Cc2nnc(CCC(=O)NCc3ccc(C)s3)o2)c1 the results were MEKK3 PB1 HTS inactive, MEKK2 mut-MEK5 inactive, Lipid droplet inactive and MEKK2 WT-MEK5 inactive.
For COc1ccc(C2CC(c3cccs3)=NN2S(C)(=O)=O)cc1OC (configuration not stated) the results were MEKK3 PB1 HTS inactive, MEKK2 mut-MEK5 70.0, Lipid droplet inactive, MEKK2wt confirm inactive, MEKK2mut confirm inactive and MEKK3 confirm inactive.
`COc1ccc(CN2CCC(=O)N(CCO)CC2)cc1OC` gave MEKK3 PB1 HTS inactive, MEKK2 mut-MEK5 inactive, Lipid droplet inactive and MEKK2 WT-MEK5 inactive.
For O=C(Nc1ccc(S(=O)(=O)Nc2nccs2)cc1)c1ccc(N2C(=O)c3ccccc3C2=O)cc1 the results were MEKK3 PB1 HTS inactive, MEKK2 mut-MEK5 inactive, Lipid droplet inactive and MEKK2 WT-MEK5 inactive.
For COc1ccc(C(=O)CN2C(=O)c3ccccc3C2=O)cc1 the results were MEKK3 PB1 HTS inactive, MEKK2 mut-MEK5 inactive, Lipid droplet inactive and MEKK2 WT-MEK5 inactive.
CCN1CCc2c(C#N)c(N3CCCCC3)nc(NCc3ccccc3)c2C1 was read as MEKK3 PB1 HTS inactive, MEKK2 mut-MEK5 inactive, Lipid droplet inactive, MEKK2 WT-MEK5 158.0, MEKK2wt confirm inactive, MEKK2mut confirm inactive and MEKK3 confirm inactive.
For Cc1cccc(C)c1Nc1ncnc(N)c1[N+](=O)[O-] the results were MEKK3 PB1 HTS inactive, MEKK2 mut-MEK5 51, Lipid droplet inactive, MEKK2 WT-MEK5 inactive, MEKK2wt confirm inactive, MEKK2mut confirm inactive and MEKK3 confirm inactive.
Screening COc1ccc(C2c3ccc4ccccc4c3Oc3ncn(CCN(C)C)c(=N)c32)cc1 (configuration not stated) returned MEKK3 PB1 HTS inactive, MEKK2 mut-MEK5 29, Lipid droplet inactive, MEKK2 WT-MEK5 157, MEKK2wt confirm inactive, MEKK2mut confirm inactive and MEKK3 confirm inactive.
Screening CCOC(=O)c1c(NC(=O)CSc2ncccn2)sc2c1CCN(Cc1ccccc1)C2 returned MEKK3 PB1 HTS inactive, MEKK2 mut-MEK5 inactive, Lipid droplet inactive and MEKK2 WT-MEK5 inactive.
`C=CCNC(=O)/C=C/c1c(F)cccc1Cl` gave MEKK3 PB1 HTS 184, MEKK2 mut-MEK5 inactive, Lipid droplet inactive, MEKK2 WT-MEK5 inactive, MEKK2wt confirm inactive, MEKK2mut confirm inactive and MEKK3 confirm inactive.
Screening CC(C)Oc1ccc(CNCC2(O)CCOC(C)(C)C2)cc1 (configuration not stated) returned MEKK3 PB1 HTS inactive, MEKK2 mut-MEK5 inactive, Lipid droplet inactive and MEKK2 WT-MEK5 inactive.
